Values joined by “and” are separate entries in the source; they are usually repeats but may differ in a detail not shown here. Equal entries are not always repeated.

Assay [1] addresses Somatostatin receptor type 1 (Homo sapiens, UniProt P30872). Kind of assay: Binding affinity towards human Somatostatin receptor type 1 using 125I-[Leu8,DTrp22,Tyr25]SRIF-28 as radioligand. The gist of the method: (§1)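 Competitive radioligand displacement on cloned somatostatin receptors, with non-selective 125I-[Leu8,DTrp22,Tyr25]SRIF-28 as the tracer. IC50 (nM) is taken from the displacement curves. Separate determinations are listed individually, or their number is given in parentheses.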

Assay [2] has as its target Somatostatin receptor type 4 (Homo sapiens, UniProt P31391). Kind of assay: Binding affinity towards human Somatostatin receptor type 4 using 125I-[Leu8,DTrp22,Tyr25]SRIF-28 as radioligand.
Assay [3] addresses Somatostatin receptor type 5 (Homo sapiens, UniProt P35346). Kind of assay: Binding affinity towards human Somatostatin receptor type 5 using 125I-[Leu8,DTrp22,Tyr25]SRIF-28 as radioligand. A digest of the protocol:
as §1

The target in assay [4] is Somatostatin receptor type 2 (Homo sapiens, UniProt P30874). Kind of assay: Binding affinity towards human Somatostatin receptor type 2 using 125I-[Leu8,DTrp22,Tyr25]SRIF-28 as radioligand. A digest of the protocol: as §1
In assay [5] the target is Somatostatin receptor type 3 (Homo sapiens, UniProt P32745). Kind of assay: Binding affinity towards human Somatostatin receptor type 3 using 125I-[Leu8,DTrp22,Tyr25]SRIF-28 as radioligand. The gist of the method: as §1
Chain of Somatostatin receptor type 3 (P32745 whole entry): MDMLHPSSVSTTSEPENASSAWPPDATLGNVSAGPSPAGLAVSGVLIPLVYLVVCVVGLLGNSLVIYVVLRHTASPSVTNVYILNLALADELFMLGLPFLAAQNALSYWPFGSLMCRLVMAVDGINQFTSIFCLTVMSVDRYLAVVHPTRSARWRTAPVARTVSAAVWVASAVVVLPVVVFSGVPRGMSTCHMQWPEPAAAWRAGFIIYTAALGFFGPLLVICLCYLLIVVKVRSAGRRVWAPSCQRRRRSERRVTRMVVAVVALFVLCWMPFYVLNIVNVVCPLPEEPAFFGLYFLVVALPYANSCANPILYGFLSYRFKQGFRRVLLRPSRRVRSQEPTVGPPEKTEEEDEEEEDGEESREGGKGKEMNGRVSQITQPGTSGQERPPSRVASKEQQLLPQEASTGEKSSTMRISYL

Chain of Somatostatin receptor type 5 (P35346 whole entry): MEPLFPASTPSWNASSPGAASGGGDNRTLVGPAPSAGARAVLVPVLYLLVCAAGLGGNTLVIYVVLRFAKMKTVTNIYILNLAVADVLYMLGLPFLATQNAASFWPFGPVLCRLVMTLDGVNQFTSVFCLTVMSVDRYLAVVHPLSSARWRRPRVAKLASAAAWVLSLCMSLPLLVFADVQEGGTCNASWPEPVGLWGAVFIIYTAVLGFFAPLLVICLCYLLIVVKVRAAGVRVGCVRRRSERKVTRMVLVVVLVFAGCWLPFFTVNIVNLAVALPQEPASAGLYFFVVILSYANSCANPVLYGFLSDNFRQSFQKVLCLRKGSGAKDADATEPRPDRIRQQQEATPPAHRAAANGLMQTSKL
Chain of Somatostatin receptor type 2 (P30874 whole entry): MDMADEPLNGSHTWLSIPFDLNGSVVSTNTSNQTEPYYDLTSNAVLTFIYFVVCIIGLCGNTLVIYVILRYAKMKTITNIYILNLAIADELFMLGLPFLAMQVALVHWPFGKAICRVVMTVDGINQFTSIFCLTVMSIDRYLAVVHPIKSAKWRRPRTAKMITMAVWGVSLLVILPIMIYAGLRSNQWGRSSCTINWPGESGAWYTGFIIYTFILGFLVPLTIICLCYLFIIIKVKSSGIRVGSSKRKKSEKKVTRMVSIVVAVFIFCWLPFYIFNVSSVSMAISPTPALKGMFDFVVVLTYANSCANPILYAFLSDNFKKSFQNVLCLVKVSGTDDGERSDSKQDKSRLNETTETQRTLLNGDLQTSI
Chain of Somatostatin receptor type 4 (P31391 whole entry): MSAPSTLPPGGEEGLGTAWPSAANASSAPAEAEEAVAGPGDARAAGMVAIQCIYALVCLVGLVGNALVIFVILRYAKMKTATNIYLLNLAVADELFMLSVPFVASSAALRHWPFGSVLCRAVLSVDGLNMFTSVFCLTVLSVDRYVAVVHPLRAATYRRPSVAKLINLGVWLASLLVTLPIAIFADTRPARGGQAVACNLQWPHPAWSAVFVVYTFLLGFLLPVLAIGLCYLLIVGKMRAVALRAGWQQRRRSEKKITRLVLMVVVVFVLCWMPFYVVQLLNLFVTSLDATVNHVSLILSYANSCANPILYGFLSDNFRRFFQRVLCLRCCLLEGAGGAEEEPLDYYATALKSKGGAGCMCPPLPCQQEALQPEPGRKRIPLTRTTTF
Chain of Somatostatin receptor type 1 (P30872 whole entry): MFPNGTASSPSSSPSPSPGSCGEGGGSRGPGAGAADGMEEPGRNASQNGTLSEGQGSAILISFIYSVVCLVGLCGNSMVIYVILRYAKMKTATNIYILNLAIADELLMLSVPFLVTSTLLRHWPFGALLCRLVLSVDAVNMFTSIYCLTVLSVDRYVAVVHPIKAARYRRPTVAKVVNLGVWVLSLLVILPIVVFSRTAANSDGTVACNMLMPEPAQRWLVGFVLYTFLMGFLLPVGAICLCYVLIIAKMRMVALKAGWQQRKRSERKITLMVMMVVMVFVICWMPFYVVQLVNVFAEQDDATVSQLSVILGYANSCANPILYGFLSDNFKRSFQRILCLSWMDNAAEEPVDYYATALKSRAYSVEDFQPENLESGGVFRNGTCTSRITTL

As a reminder, the IC50 is the point on the concentration scale where inhibition reaches its midpoint. Lower therefore signals inhibition by little substance. Take `C[C@H](c1ccc2ccccc2c1)[C@@H]1NC(=O)[C@H](Cc2ccc(O)cc2)NC(=O)[C@H](Cc2ccccc2)NC(=O)[C@H](N)CSSC[C@@H](C(=O)O)NC(=O)[C@H](Cc2ccccc2)NC(=O)[C@H]([C@@H](C)O)NC(=O)[C@H](CCCCN)NC1=O`: the IC50 in assay [1] was 410 nM; in assay [2], 2.3 nM; in assay [3], 18 nM; in assay [4], 30 nM; in assay [5] it was 18 nM.
Take `C[C@@H]1NC(=O)[C@H](Cc2ccccc2)NC(=O)[C@@H](N)CSSC[C@@H](C(=O)O)NC(=O)[C@H](C)NC(=O)[C@H]([C@@H](C)O)NC(=O)[C@H](CCCCN)NC(=O)[C@@H](Cc2c[nH]c3ccccc23)NC1=O`: the IC50 in assay [1] was > 10000 nM; in assay [3], > 1000 nM; in assay [4], > 1000 nM and 962 nM; in assay [5] it was > 10000 nM.
With `C[C@@H]1NC(=O)[C@H](Cc2ccccc2)NC(=O)[C@@H](N)CSSC[C@@H](C(=O)O)NC(=O)[C@H](C)NC(=O)[C@H]([C@@H](C)O)NC(=O)[C@H](CCCCN)NC(=O)[C@H](Cc2c[nH]c3ccccc23)NC1=O`, the IC50 in assay [1] was > 10000 nM; in assay [3], > 1000 nM; in assay [4], > 10000 nM; in assay [5] it was > 10000 nM.
In the case of `C[C@@H](O)[C@@H]1NC(=O)[C@H](CCCCN)NC(=O)[C@H](Cc2c[nH]c3ccccc23)NC(=O)N(C)[C@@H](C(=O)c2ccccc2)NC(=O)[C@@H](Cc2ccccc2)NC(=O)[C@@H](N)CSSC[C@@H](C(=O)O)NC(=O)[C@H](Cc2ccccc2)NC1=O` (stereo in doubt), the IC50 in assay [1] was > 10000 nM; in assay [2], 5.4 nM; in assay [3], > 1000 nM; in assay [4], > 1000 nM; in assay [5] it was 403 nM.
With `C[C@@H](O)[C@@H]1NC(=O)[C@H](CCCCN)NC(=O)[C@H]([C@@H](C)c2ccc3ccccc3c2)NC(=O)[C@H](Cc2ccc(O)cc2)NC(=O)[C@H](Cc2ccccc2)NC(=O)[C@@H](N)CSSC[C@@H](C(=O)O)NC(=O)[C@H](Cc2ccccc2)NC1=O`, the IC50 in assay [2] stood at 2.8 nM; in assay [3], 360 nM; in assay [4] it was 194 nM; in assay [5] it was 825 nM.
Take `C[C@@H](O)[C@@H]1NC(=O)[C@H](CCCCN)NC(=O)[C@H]([C@@H](C)c2ccc3ccccc3c2)NC(=O)[C@H](Cc2ccc(O)cc2)NC(=O)[C@H](Cc2ccccc2)NC(=O)[C@H](N)CSSC[C@@H](C(=O)O)NC(=O)[C@H](Cc2ccccc2)NC1=O`: the 50% inhibitory concentration (IC50) was > 10000 nM in assay [1]; 3.5 nM in assay [2]; 668 nM in assay [3]; 339 nM in assay [4]; 664 nM in assay [5].
For `C[C@@H](O)[C@@H]1NC(=O)[C@H](CCCCN)NC(=O)[C@H](Cc2c[nH]c3ccccc23)NC(=O)N(C)[C@H](C(=O)c2ccccc2)NC(=O)[C@H](Cc2ccccc2)NC(=O)[C@@H](N)CSSC[C@@H](C(=O)O)NC(=O)[C@H](Cc2ccccc2)NC1=O` (stereo in doubt), in that order: > 10000 nM, 133 nM, > 1000 nM, > 1000 nM and 725 nM.
For `C[C@@H](O)[C@@H]1NC(=O)[C@H](CCCCN)NC(=O)[C@@H](Cc2c[nH]c3ccccc23)NC(=O)N(C)[C@H](C(=O)c2ccccc2)NC(=O)[C@H](Cc2ccccc2)NC(=O)[C@@H](N)CSSC[C@@H](C(=O)O)NC(=O)[C@H](Cc2ccccc2)NC1=O` (stereo in doubt), in that order: > 10000 nM, 153 nM, > 1000 nM, > 1000 nM and > 1000 nM.
For the molecule `C[C@@H](O)[C@@H]1NC(=O)[C@H](CCCCN)NC(=O)[C@@H](Cc2c[nH]c3ccccc23)NC(=O)N(C)[C@@H](C(=O)c2ccccc2)NC(=O)[C@H](Cc2ccccc2)NC(=O)[C@@H](N)CSSC[C@@H](C(=O)O)NC(=O)[C@H](Cc2ccccc2)NC1=O` (stereo in doubt), the half-inhibitory concentration (IC50) in assay [1] was > 1000 nM; in assay [2] it was 5.2 nM; in assay [3], 768 nM; in assay [4] it was 460 nM; in assay [5], 447 nM.

For the origin of these results see ChEMBL document CHEMBL1145935, “Novel sst(4)-selective somatostatin (SRIF) agonists. 4. Three-dimensional consensus structure by NMR” (J Med Chem, 2003).
